# Assay results: ChEMBL document CHEMBL4725346, “Syntheses and Evaluation of New Bisacridine Derivatives for Dual Binding of G-Quadruplex and i-Motif in Regulating Oncogene c-myc Expression” (J Med Chem, 2020)
# The source made the active and inactive calls. The rule behind the calls is not given here.
# What was measured:
# Quadruplex DNA [1] = assay: Stabilization of 5'-FAM/3'-TAMRA labeled c-myc promoter G-quadruplex DNA FPu22T (unknown origin) assessed as change in melting temperature at 5 uM by FRET assay (reference value: 66.5 degreeC); assay type: nucleic-acid assay
# How it was run: (§1)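 FRET melting of dual FAM/TAMRA-labelled FPu22T annealed in 10 mM Tris-HCl pH 7.4 with KCl. Final 0.2 µM DNA with or without ligand. Excitation 470 nm, emission 530 nm, read every 1 °C over 37–99 °C on a real-time PCR cycler. ΔTm = Tm(DNA+ligand) − Tm(DNA).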
# [2] = Stabilization of 5'-FAM/3'-TAMRA labeled c-myc promoter i-motif DNA FPy33T (unknown origin) assessed as change in melting temperature at 5 uM by FRET assay (reference value: 53.2 degreeC)
# How it was run: (§2)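 FRET melting of dual FAM/TAMRA-labelled FPy33T annealed in 1× BPES (30 mM potassium phosphate, 1 mM EDTA, 100 mM KCl), pH 5.5. Final 0.2 µM DNA with or without ligand. Excitation 470 nm, emission 530 nm, read every 1 °C over 37–99 °C. ΔTm taken against DNA alone.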
# [3] = Stabilization of 5'-FAM/3'-TAMRA labeled hairpin DNA F10T (unknown origin) assessed as change in melting temperature at 5 uM by FRET assay
# [4] = Stabilization of 5'-FAM/3'-TAMRA labeled c-myc promoter i-motif DNA FPy33T (unknown origin) assessed as change in melting temperature at 1 uM by FRET assay (reference value: 53.2 degreeC); how it was run: as §2
# Quadruplex DNA [5] = assay: Stabilization of 5'-FAM/3'-TAMRA labeled c-myc promoter G-quadruplex DNA FPu22T (unknown origin) assessed as change in melting temperature at 1 uM by FRET assay (reference value: 66.5 degreeC); assay type: nucleic-acid assay; how it was run: as §1
# [6] = Stabilization of 5'-FAM/3'-TAMRA labeled hairpin DNA F10T (unknown origin) assessed as change in melting temperature at 1 uM by FRET assay (reference value: 59.1 degreeC)
# dsDNA = assay: Binding affinity to 5'-biotin labeled duplex DNA (unknown origin) by surface plasmon resonance method; assay type: nucleic-acid assay
# How it was run: (§3)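 SPR: 5'-biotin DNA diluted to 1 μM and captured (1000 RU) on a sensor chip, with a blank cell as reference. Running buffers: Py33 in 20 mM MES pH 5.8, 100 mM KCl, 0.05% Tween-20; Pu27 and duplex in 50 mM Tris-HCl pH 7.4, 100 mM KCl. Six ligand concentrations serially diluted from DMSO stock. Association 260 s, dissociation 300 s at 25 °C; NaOH regeneration; blank sensorgrams subtracted.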
# [7] = Binding affinity to 5'-biotin labeled c-myc promoter i-motif DNA Py33 (unknown origin) by surface plasmon resonance method; how it was run: as §3
# Quadruplex DNA [8] = assay: Binding affinity to 5'-biotin labeled c-myc promoter G-quadruplex DNA Pu27 (unknown origin) by surface plasmon resonance method; assay type: nucleic-acid assay; how it was run: as §3
# A-375 = assay: Antiproliferative activity against human A-375 cells after 48 hrs by MTT assay; assay type: functional, cell-based; conditions: A-375, 48 h
# How it was run: (§4)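 Cells seeded at 5.0×10^3 per well, pre-incubated 12 h at 37 °C, 5% CO2, then exposed to compounds for 48 h; DMSO-only control. MTT (2.5 mg/mL) added for 4 h, formazan dissolved in DMSO, absorbance at 570 nm. Each dose tested in triplicate; IC50 from percentage survival relative to negative control.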
# HeLa = assay: Antiproliferative activity against human Hela cells after 48 hrs by MTT assay; assay type: functional, cell-based; how it was run: as §4
# A549 = assay: Antiproliferative activity against human A549 cells after 48 hrs by MTT assay; assay type: functional, cell-based; conditions: A549, 48 h; how it was run: as §4
# U2OS = assay: Antiproliferative activity against human U2OS cells after 48 hrs by MTT assay; assay type: functional, cell-based; how it was run: as §4
# HCT-116 = assay: Antiproliferative activity against human HCT-116 cells after 48 hrs by MTT assay; assay type: functional, cell-based; conditions: HCT-116, 48 h; how it was run: as §4
# SiHa = assay: Antiproliferative activity against human SiHa cells after 48 hrs by MTT assay; assay type: functional, cell-based; how it was run: as §4
# Huh-7 = assay: Antiproliferative activity against human Huh-7 cells after 48 hrs by MTT assay; assay type: functional, cell-based; conditions: Huh-7, 48 h; how it was run: as §4
# ssDNA = assay: Binding affinity to 5'-biotin labeled single-stranded DNA Py33 (unknown origin) at <=50 uM by surface plasmon resonance method; assay type: nucleic-acid assay
# Quadruplex DNA [9] = assay: Stabilization of c-myc promoter G-quadruplex DNA Pu27 (unknown origin) in pH 7.4 Tris-HCl buffer by CD spectroscopy; assay type: nucleic-acid assay
# How it was run: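 Pu27 at 1 µM in 10 mM Tris-HCl pH 7.4, with or without ligand. Annealed at 95 °C for 5 min, cooled to room temperature, stored at 4 °C overnight. CD spectra taken in a 4 mm cuvette over 230–350 nm, three scans averaged, smoothed and buffer-baseline corrected.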
# Quadruplex DNA [10] = assay: Stabilization of c-myc promoter G-quadruplex DNA Pu27 (unknown origin) assessed as effect on melting temperature at 5 uM by CD spectroscopy; assay type: nucleic-acid assay
# How it was run: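 CD melting: Pu27 diluted to 1 µM in 10 mM Tris-HCl, 5 mM KCl, pH 7.4, with or without ligand. Annealed at 95 °C for 5 min, slowly cooled, then heated at 1 °C/min while monitoring 260 nm. Tm obtained by curve fitting.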
# [11] = Stabilization of c-myc promoter i-motif DNA Py33 (unknown origin) assessed as effect on melting temperature at 5 uM by CD spectroscopy
# How it was run: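 CD melting: Py33 at 1 µM in 1× BPES pH 6.4, with or without ligand. Annealed at 95 °C for 5 min, slowly cooled, then heated at 1 °C/min while monitoring 260 nm. Tm obtained by curve fitting.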
# [12] = Drug uptake in human SiHa cells; assay type: ADME, cell-based
# Quadruplex DNA [13] = assay: Binding affinity to c-myc wild-type promoter G-quadruplex/i-motif (unknown origin) expressed in human SiHa cells assessed as reduction in c-myc transcription by measuring decrease in ratio of renilla/firefly luciferase activity at 1/3 IC50 after 48 hrs by dual-luciferase reporter assay; assay type: cell-based
# How it was run: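 SiHa cells transfected with 200 ng psiCHECK2 plasmid carrying wild-type, mutant or deleted c-myc promoter. Compounds added 8 h after transfection, then incubated 48 h at 37 °C. Cells washed with ice-cold PBS; Renilla/firefly activity ratio read by dual-luciferase assay.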
# Quadruplex DNA [14] = assay: Binding affinity to c-myc promoter G-quadruplex/i-motif in human SiHa cells assessed as reduction in c-myc mRNA level incubated for 24 hrs by qRT-PCR analysis; assay type: cell-based; conditions: dose microM 0.625-2.5, time 24.0 hrs
# How it was run: (§5)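 SiHa cells at 0, 0.625, 1.25 and 2.5 μM for 24 h; DMSO control. Total RNA extracted with TRIzol. 1.5 μg RNA reverse-transcribed with oligo dT18 and M-MLV (42 °C 60 min). PCR of 30 cycles (95/58/72 °C), products run on 1.2% agarose. β-actin as internal control; three repeats.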
# Quadruplex DNA [15] = assay: Binding affinity to c-myc promoter G-quadruplex/i-motif in human SiHa cells assessed as reduction in c-myc mRNA level at 1.25 uM incubated for 24 hrs by qRT-PCR analysis; assay type: cell-based; design: scale not given: the % may be the effect or the level left; how it was run: as §5
# Quadruplex DNA [16] = assay: Binding affinity to c-myc promoter G-quadruplex/i-motif in human SiHa cells assessed as reduction in c-myc mRNA level at 2.5 uM incubated for 24 hrs by qRT-PCR analysis; assay type: cell-based; design: scale not given: the % may be the effect or the level left; how it was run: as §5
# Quadruplex DNA [17] = assay: Binding affinity to c-myc promoter G-quadruplex/i-motif in human SiHa cells assessed as reduction in c-myc mRNA level at 5 uM incubated for 24 hrs by qRT-PCR analysis; assay type: cell-based; design: scale not given: the % may be the effect or the level left
# Quadruplex DNA [18] = assay: Binding affinity to c-myc promoter G-quadruplex/i-motif in human SiHa cells assessed as reduction in c-myc expression incubated for 24 hrs by Western blot analysis; assay type: cell-based
# How it was run: (§6)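 SiHa cells treated 24 h at 0, 0.625, 1.25 and 2.5 μM, then lysed in buffer with 1 mM PMSF. Protein measured by BCA, equal loads run on 8% gel and blotted to PVDF. Probed with anti-c-MYC and anti-β-actin (loading control), HRP anti-rabbit secondary, chemiluminescence read-out.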
# Quadruplex DNA [19] = assay: Binding affinity to c-myc promoter G-quadruplex/i-motif in human SiHa cells assessed as reduction in c-myc expression at 1.25 uM incubated for 24 hrs by Western blot analysis; assay type: cell-based; design: scale not given: the % may be the effect or the level left; how it was run: as §6
# Quadruplex DNA [20] = assay: Binding affinity to c-myc promoter G-quadruplex/i-motif in human SiHa cells assessed as reduction in c-myc expression at 2.5 uM incubated for 24 hrs by Western blot analysis; assay type: cell-based; design: scale not given: the % may be the effect or the level left; how it was run: as §6
# Quadruplex DNA [21] = assay: Binding affinity to c-myc promoter G-quadruplex/i-motif in human SiHa cells assessed as reduction in c-myc expression at 5 uM incubated for 24 hrs by Western blot analysis; assay type: cell-based; design: scale not given: the % may be the effect or the level left
# [22] = Stabilization of c-myc promoter i-motif DNA Py33 (unknown origin) assessed as decrease in negative peak intensity at pH 5.5 measured at 260 nanometer by CD spectroscopy
# How it was run: (§7)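 Py33 at 1 µM in 1× BPES pH 5.5 (pH 6.8 random-coil reference), with or without ligand. Annealed at 95 °C for 5 min, cooled, kept at 4 °C overnight. CD spectra in a 4 mm cuvette over 230–350 nm, three scans averaged, buffer-corrected; peaks followed at 288 and 260 nm.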
# [23] = Stabilization of c-myc promoter i-motif DNA Py33 (unknown origin) assessed as decrease in positive peak intensity at pH 5.5 measured at 288 nanometer by CD spectroscopy; how it was run: as §7
# [24] = Stabilization of c-myc promoter i-motif DNA Py33 (unknown origin) assessed as reduction in appearance of random coil confirmation at pH 5.5 by CD spectroscopy; how it was run: as §7
# [25] = Stabilization of c-myc promoter i-motif DNA Py33 (unknown origin) assessed as increase in slower migration band incubated overnight by silver staining based PAGE analysis
# How it was run: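 Py33 (3 µM) co-annealed with increasing ligand in 1× BPES pH 6.8 at 95 °C for 5 min, cooled, held at 4 °C overnight. Run on native 20% acrylamide in 1× TBE at 140 V for 5 h at 5 °C, then silver-stained.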
SMILES,ΔTm (Quadruplex DNA [1]),ΔTm [2],ΔTm [3],ΔTm [4],ΔTm (Quadruplex DNA [5]),ΔTm [6],Kd (dsDNA),Kd [7],Kd (Quadruplex DNA [8]),IC50 (A-375),IC50 (HeLa),IC50 (A549),IC50 (U2OS),IC50 (HCT-116),IC50 (Huh-7),Activity (Quadruplex DNA [10]),Activity [11],Drug uptake [12],IC50 (SiHa),further results
Cc1ccc2nc3ccc(C)cc3c(NCCOCCOCCNc3c4cc(C)ccc4nc4ccc(C)cc34)c2c1,,,,1 °C,13.5 °C,2.3 °C,22.1 µM,26.2 µM,3.6 µM,1.75 µM,1.36 µM,2.26 µM,1.23 µM,2.12 µM,1.95 µM,Active,inactive,Active,0.56 µM,Activity (Quadruplex DNA [9]): Active; Activity (Quadruplex DNA [13]): Active; Activity (Quadruplex DNA [14]): Dose-dependent effect; Activity (Quadruplex DNA [15]): 32.6%; Activity (Quadruplex DNA [16]): 55.8%; Activity (Quadruplex DNA [17]): 79.8%; Activity (Quadruplex DNA [18]): Dose-dependent effect; Activity (Quadruplex DNA [19]): 25.3%; Activity (Quadruplex DNA [20]): 42.2%; Activity (Quadruplex DNA [21]): 62.3%
Cc1ccc2nc3ccc(C)cc3c(NCCNCCNc3c4cc(C)ccc4nc4ccc(C)cc34)c2c1,6.2 °C,16 °C,2.5 °C,,,,,,,,,,,,,,,,,

# More lines, in order of falling Kd (dsDNA), values ahead:
ΔTm (Quadruplex DNA [1]),ΔTm [2],ΔTm [3],ΔTm [4],ΔTm (Quadruplex DNA [5]),ΔTm [6],Kd (dsDNA),Kd [7],Kd (Quadruplex DNA [8]),IC50 (A-375),IC50 (HeLa),IC50 (A549),IC50 (U2OS),IC50 (HCT-116),IC50 (Huh-7),Activity (Quadruplex DNA [10]),Activity [11],Drug uptake [12],SMILES,IC50 (SiHa),further results
,,,24.3 °C,17.1 °C,2.8 °C,21.7 µM,1 µM,2.7 µM,,,,,,,Active,Active,Not Active,Cc1ccc2nc3ccc(C(=O)NCCCN(C)C)cc3c(NCCCNCCNCCCNc3c4cc(C)ccc4nc4ccc(C(=O)NCCCN(C)C)cc34)c2c1,,Activity [22]: Active; Activity [23]: Active; Activity [24]: Active; Activity [25]: Dose-dependent effect
8.3 °C,10 °C,6.8 °C,2.7 °C,6.2 °C,4.1 °C,13.1 µM,,,,,,,,,,,,Cc1ccc2nc3ccc(C)cc3c(NCCN(C)C)c2c1,,
,,,0.7 °C,15.2 °C,2.5 °C,6.5 µM,12.3 µM,4.7 µM,6.85 µM,13.8 µM,9.79 µM,5.48 µM,11.1 µM,20 µM,,,,c1ccc2c(NCCNCCNc3c4ccccc4nc4ccccc34)c3ccccc3nc2c1,12 µM,Activity (ssDNA): inactive
